Screens from PubChem BioAssay.
Most compounds without a hit are left out; they make up all but 2.8% or so of the library.
SIRT5 inh = inhibitors of human sirtuin-5 desuccinylase; Q9NXA8; Purified SirT5, succinyl-peptide AMC, trypsin-coupled fluorescence; inhibition, % at 15 µM; 330,000 tested, 1.1% active; in the data active = inhibition above about 15%; inconclusive = no clear call, values can overlap the other calls
Target sequence (Q9NXA8 whole entry, looked up): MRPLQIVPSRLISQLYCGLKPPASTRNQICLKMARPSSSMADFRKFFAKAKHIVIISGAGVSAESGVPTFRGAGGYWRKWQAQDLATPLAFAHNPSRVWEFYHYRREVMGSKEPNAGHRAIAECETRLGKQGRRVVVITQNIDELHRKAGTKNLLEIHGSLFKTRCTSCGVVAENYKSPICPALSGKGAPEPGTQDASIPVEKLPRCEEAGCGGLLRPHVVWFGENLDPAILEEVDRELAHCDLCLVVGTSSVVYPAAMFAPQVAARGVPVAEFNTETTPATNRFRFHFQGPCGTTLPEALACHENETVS
DENV2 CPE = protects cells from dengue virus 2 cytopathic effect; DENV2-infected cells, cytopathic effect rescue, plate reader; AID 651640; 350,000 tested, 1.7% active; CPE inhibition, % at 9.99 µM; in the data active = CPE inhibition above about 20%, passing the limit was not always enough; inconclusive = no clear call, values can overlap the other calls; tested in BHK-21 cells;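 also: 0% = median of neutral control wells and 100% = median of positive control wells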
E-selectin induc = induces E-selectin expression in human endothelial cells; P16581; activation, % at 7.58 µM; 260,000 tested, 0.37% active; HUVEC E-selectin immunofluorescence imaging; normalized: neutral wells 0, TNF-alpha wells 100;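 active = mean E-selectin-positive cell signal at least 10% of the positive control, reached in at least 60% of replicates, without over 20% cell loss; inconclusive = no rule given, readout overlaps actives, possibly toxicity-flagged; inactive = the rest, including those meeting only one limit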
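Material: HUVEC primary endothelial cells; Amount: 3,000 cells per well; Dosing: single concentration; Medium: EGM-2 growth medium on 0.1% gelatin-coated wells; Read-out basis: percent E-selectin-positive cells; Signal: immunofluorescence imaging; Control set: TNF-alpha, DMSO.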
* hit, by the source's call.

C[C@H]1CN([C@@H](C)CO)C(=O)c2cc(NC(=O)CCCN(C)C)ccc2O[C@@H]1CN(C)S(=O)(=O)c1cn(C)cn1 was read as SIRT5 inh 2, DENV2 CPE 38* and E-selectin induc -3.
For CC(=O)/C(C#N)=C1\NC(=O)C(Cc2cc(Cl)ccc2Cl)S1 (stereo not drawn) the results were SIRT5 inh 2, DENV2 CPE 57* and E-selectin induc 0.
`COc1ccc([N+](=O)[O-])cc1NC(=O)C(C)OC(=O)C1CC(=O)N(Cc2ccco2)C1` (stereo not drawn) gave SIRT5 inh 3, DENV2 CPE 95* and E-selectin induc 0.
Screening C[C@H]1CN([C@@H](C)CO)C(=O)c2cc(C#CCc3ccccc3)cnc2O[C@@H]1CN(C)C(=O)C1CCC1 returned SIRT5 inh 8, DENV2 CPE 11 and E-selectin induc 0.
For CC(=O)Nc1ccc2c(c1)C(=O)N(C)[C@@H]1CC[C@H](CC(=O)N3CCc4ccccc4C3)O[C@@H]1CO2 the results were DENV2 CPE -1 and E-selectin induc 0.
`CN(Cc1ccccc1)C(=O)c1ccc(NC(=O)Cc2ccc(NC(=O)C3CCN(C(=O)C4CCC4)CC3)cc2)cc1` gave SIRT5 inh 1, DENV2 CPE 53* and E-selectin induc 0.
Screening CCC(=O)Nc1ccc2c(c1)C(=O)N(C)C[C@@H](OC)[C@H](C)CN(Cc1ccccc1)[C@@H](C)CO2 returned SIRT5 inh -2, DENV2 CPE 37* and E-selectin induc 1.
O=C(c1cccnc1)N1CCCCN2[C@H](CO)[C@@H](c3ccc(C#Cc4cccnc4)cc3)[C@H]2C1 was read as DENV2 CPE 25* and E-selectin induc 0.
`CO[C@H]1CN(C)C(=O)c2cc(NC(=O)c3cnccn3)ccc2OC[C@@H](C)NC[C@@H]1C` gave SIRT5 inh -5, DENV2 CPE 6 and E-selectin induc 0.
`C[C@H]1CN([C@@H](C)CO)C(=O)c2cc(-c3cccc(F)c3)cnc2O[C@H]1CN(C)Cc1cccc(F)c1` gave E-selectin induc 0.
CC(=O)c1ccc(-c2ccc(/C=C(/Sc3n[nH]c(C)n3)C(=O)O)o2)cc1 was read as SIRT5 inh 1 and DENV2 CPE 1.
Screening C[C@@H]1CN([C@@H](C)CO)C(=O)Cc2cc(NC(=O)Nc3ccccc3)ccc2O[C@H]1CN(C)Cc1ccc(C(=O)O)cc1 returned SIRT5 inh -1, DENV2 CPE 13 and E-selectin induc 0.
Screening COc1ccc2c3c([nH]c2c1)[C@@H](CO)N(C(=O)C1CCC1)CC31CCN(S(C)(=O)=O)CC1 returned SIRT5 inh 11, DENV2 CPE 4 and E-selectin induc 0.
COc1ccc(NC(=O)N(C)C[C@H]2Oc3c(NS(=O)(=O)c4cccs4)cccc3C(=O)N([C@@H](C)CO)C[C@H]2C)cc1 was read as SIRT5 inh 0, DENV2 CPE 6 and E-selectin induc -6.
`COCC(=O)Nc1ccc2c(c1)C(=O)N(C)[C@H]1CC[C@@H](CC(=O)NCC(F)(F)F)O[C@@H]1CO2` gave SIRT5 inh -2, DENV2 CPE 15 and E-selectin induc 0.
C[C@H]1CN([C@@H](C)CO)S(=O)(=O)c2ccc(-c3cncnc3)cc2O[C@H]1CN(C)Cc1ccccn1 was read as SIRT5 inh -0.3* and DENV2 CPE -5.
Screening COc1ccc(S(=O)(=O)N(C)C[C@@H]2OCCCC[C@H](C)Oc3ccc(NS(=O)(=O)c4ccc(Cl)cc4)cc3C(=O)N([C@H](C)CO)C[C@H]2C)cc1 returned SIRT5 inh 6, DENV2 CPE -9 and E-selectin induc 0.
`O=C(NCC[C@@H]1CC[C@@H](NS(=O)(=O)c2ccccc2)[C@H](CO)O1)c1ccc2c(c1)OCO2` gave SIRT5 inh 10, DENV2 CPE 2 and E-selectin induc -2.
`C[C@@H]1CN([C@H](C)CO)C(=O)Cc2cc(N(C)C)ccc2O[C@H]1CN(C)Cc1ccncc1` gave SIRT5 inh 3, DENV2 CPE 3 and E-selectin induc 0.
Screening O=C(CC(F)(F)F)N1C[C@@H]2[C@H](c3ccccc31)[C@@H](CO)N2C(=O)C1CC1 returned SIRT5 inh 6, DENV2 CPE 36* and E-selectin induc 0.
For Cc1ccc(S(=O)(=O)N(C)C[C@H]2Oc3ccc(NC(=O)Nc4ccc(F)cc4)cc3CC(=O)N([C@H](C)CO)C[C@@H]2C)cc1 the results were SIRT5 inh 4, DENV2 CPE 80* and E-selectin induc 0.
Screening C=C(NC(=O)C(=C)NC(=O)c1csc(C2=NC3c4csc(n4)C4NC(=O)c5csc(n5)C(C(C)(O)C(C)O)NC(=O)C5CSC(=N5)/C(=C/C)NC(=O)C(C(C)O)NC(=O)c5csc(n5)C3(CC2)NC(=O)C(C)NC(=O)C(=C)NC(=O)C(=C)NC(=O)C(C(C)C)NC2C=Cc3c(C(C)O)cc(nc3C2O)C(=O)OC4C)n1)C(N)=O (stereo not drawn) returned SIRT5 inh 3 and DENV2 CPE 60*.
C[C@H](CO)N1C[C@H](C)[C@@H](CN(C)Cc2cccc(F)c2)Oc2ncc(C#CC(C)(C)O)cc2C1=O was read as E-selectin induc 0.
`O=C(C[C@@H]1C=C[C@H](NC(=O)Nc2cc(F)ccc2F)[C@@H](CO)O1)NCc1ccccn1` gave SIRT5 inh 1, DENV2 CPE 0 and E-selectin induc 0.
Screening CC1Cc2ccccc2N1S(=O)(=O)c1cnc(Cl)c(Br)c1 (stereo not drawn) returned SIRT5 inh -1, DENV2 CPE 65* and E-selectin induc 2.
For N#C[C@H]1[C@@H](c2ccc(C#Cc3ccc(F)cc3)cc2)[C@H](CO)N1C(=O)C1CCCC1 the results were SIRT5 inh -5, DENV2 CPE -4 and E-selectin induc -1.
`COc1ccc(S(=O)(=O)N(C)C[C@@H]2OCCCC[C@H](C)Oc3ccc(NC(=O)Nc4ccc(C(F)(F)F)cc4)cc3C(=O)N([C@@H](C)CO)C[C@H]2C)cc1` gave SIRT5 inh 3, DENV2 CPE -5 and E-selectin induc 0.
`Cc1ccc(C)c(N)c1` gave DENV2 CPE -17.
O=C(C[C@@H]1CC[C@H](NC(=O)C2CCC2)[C@@H](CO)O1)NC1CCC1 was read as SIRT5 inh -4, DENV2 CPE 1 and E-selectin induc -1.
For COc1ccc(NC(=O)Nc2ccc3c(c2)C(=O)N([C@@H](C)CO)C[C@@H](C)[C@@H](CN(C)S(=O)(=O)c2ccc(Cl)cc2)OCCCC[C@@H](C)O3)cc1 the results were SIRT5 inh 10 and DENV2 CPE 4.
`COc1ccc(NC(=O)N(C)C[C@H]2Oc3ccc(NC(=O)Cc4cn(C)c5ccccc45)cc3C(=O)N([C@H](C)CO)C[C@@H]2C)cc1` gave SIRT5 inh 3, DENV2 CPE inconclusive and E-selectin induc 32*.
Screening Cc1c(C(=O)c2ccc(N(C)C)cc2)c2ccccn2c1CCC#N returned SIRT5 inh 112* and DENV2 CPE -4.
Screening CN(C)Cc1cn(CC[C@H]2CC[C@H](NC(=O)Nc3ccccc3F)[C@H](CO)O2)nn1 returned SIRT5 inh -1, DENV2 CPE inconclusive and E-selectin induc 0.
Screening CCC(=O)N(C)C[C@H]1Oc2ncc(/C=C/c3ccccc3)cc2C(=O)N([C@@H](C)CO)C[C@@H]1C returned SIRT5 inh -17, DENV2 CPE 42* and E-selectin induc 0.
